Measurements from article PMC3873039 (Anti-Cancer Agents in Medicinal Chemistry, 2013).

Assays:
JURKAT = experiment: CellTiter-Glo luminescent cell viability assay; assay type: cell-based, human; details: 24 h, doses 0, 2, 10, 50, 250, 500 µM, p<0.05
In short: (§1)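 Cells grown in RPMI 1640 with 10% FBS, 1.5 mM L-glutamine and penicillin/streptomycin at 37 °C, 5% CO2. Seeded at 2.5 x 10³ cells/well and exposed 24 h to ethanol-dissolved test compound (0, 2, 10, 50, 250, 500 µM) with 0.1% ethanol vehicle. ATP luminescence normalized to vehicle (100%). IC50 taken from linear regression. Lowest significant dose set by one-way ANOVA/Tukey, p<0.05. Triplicates, three independent experiments.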

CCRF-CEM [1] = experiment: CellTiter-Glo luminescent cell viability assay; assay type: cell-based, human; details: 24 h, doses 0, 2, 10, 50, 250, 500 µM, p<0.05
In short: as §1

THP-1 = experiment: Cell cycle analysis, propidium iodide flow cytometry; assay type: cell-based, human; details: THP-1, IC50 dose, 24 h; vehicle control G0/G1 = 42.3%
In short: (§2)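 Seeded at 0.5 x 10^6 cells per well in 12-well plates and treated 24 h at the IC50 concentration of each test compound from CellTiter-Glo. Cells were pelleted (400 g, 5 min), PBS-washed and fixed in 80% ethanol overnight at -20 °C. Staining used 50 µg/mL PI plus RNase overnight at 4 °C.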

leukemia cell lines = experiment: Cell cycle analysis, summary over the leukemia panel; assay type: cell-based, human; details: IC50 dose, 24 h, 8 leukemia cell lines
In short: as §2

CCRF-CEM [2] = experiment: Hoechst 33342 nuclear morphological analysis of apoptosis; assay type: cell-based; details: Homo sapiens, 24 h, read-out: AP50 (50% induction of apoptosis), Hoechst 33342 staining (Hoe)
In short: (§3)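 Seeded at 0.5 x 10⁶ cells/well in 12-well plates and treated 24 h. Cells were pelleted (400 g, 5 min, 4 °C), washed in PBS, fixed in 4% paraformaldehyde, cytospun, air-dried, then stained with 10 μg/ml Hoechst 33342 for 10 min in the dark. Fluorescence microscopy: 200 cells counted, scored by condensed/intense nuclei, shrinkage, blebbing and apoptotic bodies. % apoptotic nuclei calculated. AP50 = concentration giving 50% apoptotic cells.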

all leukemia cell lines [3] = experiment: Apoptosis; assay type: cell-based, human; details: for EC50: Homo sapiens, 24 h, read-out: AP50 values (range over leukemia cell lines)
HL60 = experiment: NucView caspase 3 activity assay by flow cytometry; assay type: cell-based, human; details: for The lowest dose of polyphenols at which there was a significant induction of apoptosis compared to the vehicle control: HL60, caspase 3 activity, 24 h, p<0.05; for EC50: Homo sapiens, HL-60, 24 h, read-out: AP50 (50% induction of apoptosis), Caspase 3 activity assay (C3)
In short: (§4)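 Seeded at 0.5 x 10⁶ cells/well and treated 24 h, with series of 0–50 or 0–250 µM depending on compound. Normalized to vehicle (0% apoptosis). Mean ± STD, three independent experiments in triplicate. One-way ANOVA/Tukey, p<0.05. AP50 = concentration giving 50% apoptotic cells.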

all leukemia cell lines [4] = experiment: CellTiter-Glo assay, summary over the leukemia panel; assay type: cell-based, human; details: for IC50: Homo sapiens, 24 h, read-out: IC50 values (range over leukemia cell lines)
In short: (§5)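 Cells plated at 2.5 x 10^3 per well in complete RPMI 1640 (10% FBS, 37 °C, 5% CO2). Test compounds dissolved in ethanol and dosed at 2–500 µM for 24 h; vehicle control was 0.1% (v/v) ethanol. Viability was read as ATP luminescence, normalised to vehicle (100%). IC50 was taken from linear regression of each curve. Triplicates, three independent experiments.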

CCRF-CEM [5] = experiment: NucView caspase 3 activity assay by flow cytometry; assay type: cell-based, human; details: 24 h; for EC50: Homo sapiens, read-out: AP50 (50% induction of apoptosis), Caspase 3 activity assay (C3); for The lowest dose of polyphenols at which there was a significant induction of apoptosis compared to the vehicle control: caspase 3 activity, p<0.05
In short: as §4

KG1a [6] = experiment: NucView caspase 3 activity assay by flow cytometry; assay type: cell-based, human; details: 24 h; for EC50: Homo sapiens, KG-1a, read-out: AP50 (50% induction of apoptosis), Caspase 3 activity assay (C3); for The lowest dose of polyphenols at which there was a significant induction of apoptosis compared to the vehicle control: KG1a, caspase 3 activity, p<0.05
In short: as §4

U937 = experiment: NucView caspase 3 activity assay by flow cytometry; assay type: cell-based, human; details: for EC50: Homo sapiens, U-937, 24 h, read-out: AP50 (50% induction of apoptosis), Caspase 3 activity assay (C3); for The lowest dose of polyphenols at which there was a significant induction of apoptosis compared to the vehicle control: U937, caspase 3 activity, 24 h, p<0.05
In short: as §4

MOLT-3 = experiment: Cell cycle analysis, propidium iodide flow cytometry; assay type: cell-based, human; details: MOLT-3, IC50 dose, 24 h; for Percentage of cells in G0/G1 phase of cell cycle (significant accumulation): vehicle control G0/G1 = 64.5%
In short: as §2

non-tumor cells (CD34+) = experiment: Hoechst 33342 nuclear morphological analysis of apoptosis; assay type: cell-based; details: 24 h, read-out: AP50 (50% induction of apoptosis), Hoechst 33342 staining (Hoe)
In short: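 CD34+ cells treated 24 h across the IC25–IC50 range, then pelleted (400 g, 4 °C) and fixed in 4% paraformaldehyde/PBS. Cytospins were air-dried and stained with 10 μg/ml Hoechst 33342 for 10 min in the dark, then viewed by fluorescence microscopy. 200 cells were scored per sample as % apoptotic nuclei (shrinkage, blebbing, chromatin condensation, apoptotic bodies). AP50 = concentration giving 50% apoptosis.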

KG1a [7] = experiment: Hoechst 33342 nuclear morphological analysis of apoptosis; assay type: cell-based; details: Homo sapiens, KG-1a, 24 h, read-out: AP50 (50% induction of apoptosis), Hoechst 33342 staining (Hoe)
In short: as §3

CCRF-CEM [8] = experiment: Cell cycle analysis, propidium iodide flow cytometry; assay type: cell-based, human; details: IC50 dose, 24 h; for Percentage of cells in G0/G1 phase of cell cycle (significant accumulation): vehicle control G0/G1 = 41.9%
In short: as §2

[9] = cited from earlier work
myeloid cell lines = experiment: CellTiter-Glo assay, summary over myeloid lines; assay type: cell-based; details: Homo sapiens, 24 h, read-out: IC50 (range in myeloid cell lines)
In short: as §5

lymphoid cell lines [10] = experiment: CellTiter-Glo assay, summary over lymphoid lines; assay type: cell-based; details: Homo sapiens, 24 h, read-out: IC50 (range in lymphoid cell lines)
In short: as §5

[11] = tested on: lung cancer cell lines (A549 and CH27); details: 24 h; cited from earlier work
lymphoid cell lines [12] = experiment: Apoptosis; assay type: cell-based; details: Homo sapiens, read-out: AP50 values in three lymphoid cell lines
[13] = tested on: lung (A549) and leukemia (HL-60) cell lines; details: 24 h; cited from earlier work

SMILES	The lowest dose of polyphenols at which there was a significant inhibition of cell proliferation compared to the vehicle control (JURKAT)	The lowest dose of polyphenols at which there was a significant inhibition of cell proliferation compared to the vehicle control (CCRF-CEM [1])	Percentage of cells in G0/G1 phase of cell cycle (significant accumulation) (THP-1)	Phase of cell cycle accumulation over the leukemia cell lines (leukemia cell lines)	EC50 (CCRF-CEM [2])	EC50 (all leukemia cell lines [3])	The lowest dose of polyphenols at which there was a significant induction of apoptosis compared to the vehicle control (HL60)	EC50 (HL60)	IC50 (all leukemia cell lines [4])	EC50 (CCRF-CEM [5])	The lowest dose of polyphenols at which there was a significant induction of apoptosis compared to the vehicle control (CCRF-CEM [5])	EC50 (KG1a [6])	The lowest dose of polyphenols at which there was a significant induction of apoptosis compared to the vehicle control (KG1a [6])	EC50 (U937)	The lowest dose of polyphenols at which there was a significant induction of apoptosis compared to the vehicle control (U937)	Percentage of cells in G0/G1 phase of cell cycle (significant accumulation) (MOLT-3)	EC50 (non-tumor cells (CD34+))	EC50 (KG1a [7])	Percentage of cells in G0/G1 phase of cell cycle (significant accumulation) (CCRF-CEM [8])	IC50 (myeloid cell lines)	also measured
Cc1cc(O)c2c(c1)C(=O)c1cc(O)cc(O)c1C2=O [Emodin]	2 µM	2 µM	G0/G1= 50.8%	G0/G1 phase in all leukemia cell lines	> 500 µM	2 to 27 µM	10 µM	8.5 µM	5 to 22 µM	> 10 µM	10 µM	> 10 µM	2 µM	4 µM	2 µM	G0/G1 =70%	> 500 µM	> 500 µM	G0/G1 =50%	–	Number of leukemia cell lines in which 50% apoptosis was induced (all leukemia cell lines [3]; Jurkat, MOLT3, HL-60, THP-1 and U937): 5 of the 8
O=c1c(O)c(-c2ccc(O)c(O)c2)oc2cc(O)cc(O)c12 [Quercetin]	2 µM	2 µM	G0/G1 =52%	–	50 µM	19 to 50 µM	10 µM	50 µM	8 to 33 µM	50 µM	2 µM	> 50 µM	10 µM	50 µM	2 µM	–	> 500 µM	125 µM	–	33 to 155 µM	plasma concentration ([9]; 50-100 mg dose): 750 to 1500 nM; plasma half-life [9]: 11 to 28 h; IC50 (lymphoid cell lines [10]): 8 to 20 µM; Potency relative to apigenin and chrysin (all leukemia cell lines [4]; times more potent than apigenin and chrysin): 5-10 times; Percentage of cells in G2/M phase of cell cycle (significant accumulation) (MOLT-3; vehicle control G2/M = 7.5%): G2/M =19%; Percentage of cells in S phase of cell cycle (significant accumulation) (CCRF-CEM [8]; vehicle control S = 47.2%): S = 51.4%
O=C1c2cccc(O)c2C(=O)c2c(O)cc(CO)cc21 [Aloe - Emodin, Aloe-emodin]	50 µM	50 µM	G0/G1 =52%	–	150 µM	–	50 µM	185 µM	180 to 450 µM	50 µM	50 µM	> 250 µM	50 µM	50 µM	50 µM	G0/G1 = 68%	> 500 µM	360 µM	G0/G1 =49%	–	–
O=c1cc(-c2ccccc2)oc2cc(O)cc(O)c12 [Chrysin]	50 µM	50 µM	G0/G1 =52.1%	G0/G1 phase in 7 out of the 8 leukemia cell lines	40 µM	–	50 µM	175 µM	–	250 µM	50 µM	> 250 µM	250 µM	150 µM	50 µM	G0/G1 =69.3%	> 500 µM	> 500 µM	G0/G1 =49.4%	335 to 500 µM	IC50 (lymphoid cell lines [10]): 128 to 217 µM
C(=C\c1ccccc1)/c1ccccc1 [Trans-Stilbene, Trans-stilbene]	50 µM	50 µM	G0/G1 =53%	–	200 µM	–	50 µM	40 µM	109 to 500 µM	> 500 µM	50 µM	> 500 µM	50 µM	200 µM	50 µM	G0/G1 = 69%	> 500 µM	360 µM	G0/G1 =49.1%	–	IC50 [11]: 25 to 98 µM; EC50 (lymphoid cell lines [12]): 40 to 460 µM; IC50 [13]: 6.25 µM
O=C(O)c1cc(O)c2c(c1)C(=O)c1cccc(O)c1C2=O [Rhein]	50 µM	50 µM	G0/G1 =47%	–	250 µM	–	50 µM	> 250 µM	–	200 µM	50 µM	> 250 µM	50 µM	60 µM	50 µM	G0/G1=72%	> 500 µM	> 500 µM	G0/G1 =54%	–	–
